From ChEMBL document CHEMBL4270642, “Boronic ester-linked macrocyclic lipopeptides as serine protease inhibitors targeting Escherichia coli type I signal peptidase” (Eur J Med Chem, 2018)

Tests used:
[1] = target: Signal peptidase I (Escherichia coli K-12) (UniProt P00803); test: Inhibition of Escherichia coli type 1 signal peptidase lepB assessed as residual activity at 5 uM preincubated for 10 mins followed by Dabcyl-VGGTATAYGAFSRPGLE-(EDANS)-OH substrate addition measured after 2 hrs by FRET based assay (reference value: 100%)
Sequence of Signal peptidase I (Escherichia coli K-12) (P00803 whole entry): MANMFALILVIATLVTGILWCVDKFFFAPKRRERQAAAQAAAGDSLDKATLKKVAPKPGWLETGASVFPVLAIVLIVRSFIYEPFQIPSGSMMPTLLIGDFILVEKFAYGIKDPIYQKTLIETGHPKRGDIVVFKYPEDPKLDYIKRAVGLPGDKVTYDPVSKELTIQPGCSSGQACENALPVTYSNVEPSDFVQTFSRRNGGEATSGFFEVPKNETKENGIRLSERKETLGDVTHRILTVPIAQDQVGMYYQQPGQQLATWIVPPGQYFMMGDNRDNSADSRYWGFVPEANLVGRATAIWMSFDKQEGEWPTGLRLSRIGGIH
Procedure, shortened: (§1)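 EcLepB (about 50 nM estimated) preincubated 10 min with compound. Reaction started with Dabcyl/EDANS FRET peptide at 8 µM final (Km 20 µM). Fluorescence followed continuously at 535 nm, 22 °C, for 2 h. Cleavage rates plotted against inhibitor concentration; IC50 from non-linear regression of sigmoidal dose-response curves.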

[2] = target: Signal peptidase I (Escherichia coli K-12) (UniProt P00803); test: Inhibition of Escherichia coli type 1 signal peptidase lepB assessed as residual activity at 10 uM preincubated for 10 mins followed by Dabcyl-VGGTATAYGAFSRPGLE-(EDANS)-OH substrate addition measured after 2 hrs by FRET based assay (reference value: 100%); procedure, shortened: as §1
[3] = target: Signal peptidase I (Escherichia coli K-12) (UniProt P00803); test: Inhibition of Escherichia coli type 1 signal peptidase lepB assessed as residual activity at 2.5 uM preincubated for 10 mins followed by Dabcyl-VGGTATAYGAFSRPGLE-(EDANS)-OH substrate addition measured after 2 hrs by FRET based assay (reference value: 100%); procedure, shortened: as §1
[4] = target: Signal peptidase I (Escherichia coli K-12) (UniProt P00803); test: Inhibition of Escherichia coli type 1 signal peptidase lepB assessed as residual activity at 0.0781 uM preincubated for 10 mins followed by Dabcyl-VGGTATAYGAFSRPGLE-(EDANS)-OH substrate addition measured after 2 hrs by FRET based assay (reference value: 100%); procedure, shortened: as §1
Escherichia coli [5] = test: Antibacterial activity against tolC deficient Escherichia coli CH3130 after 16 to 20 hrs by broth microdilution method; assay type: functional
Procedure, shortened: (§2)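 Broth microdilution in cation-adjusted Mueller-Hinton II per EUCAST/CLSI; two-fold compound series 64 down to 0.25 µg/mL final. Inoculum from fresh colonies (non-selective agar, 18-24 h, 35 ± 2 °C), adjusted to 0.5 McFarland, diluted to about 5 × 10^5 CFU/mL final. Static incubation 16-20 h at 35 ± 2 °C; MIC read visually as complete growth inhibition against medium-only wells.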

Staphylococcus aureus = test: Antibacterial activity against Staphylococcus aureus ATCC 29213 after 16 to 20 hrs by broth microdilution method; assay type: functional; procedure, shortened: as §2
[6] = target: Signal peptidase I (Escherichia coli K-12) (UniProt P00803); test: Inhibition of Escherichia coli type 1 signal peptidase lepB assessed as residual activity at 0.0024 uM preincubated for 10 mins followed by Dabcyl-VGGTATAYGAFSRPGLE-(EDANS)-OH substrate addition measured after 2 hrs by FRET based assay (reference value: 100%); procedure, shortened: as §1
HepG2 = test: Cytotoxicity against human HepG2 cells after 72 hrs by FMSA; assay type: cell-based; conditions: HepG2, 72 h
Procedure, shortened: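 HepG2 (ATCC) grown in EMEM with 10% FBS, pen/strep, 2 mM L-glutamine, used up to 20 passages. Seeded at 1000 cells/well, cultured overnight, then dosed acoustically from DMSO stocks. Eight two-fold dilutions in duplicate from top 64 or 32 µM; 72 h at 37 °C, 5% CO2. Fluorescein diacetate hydrolysis read at ex 485/em 530 nm; IC50 by non-linear regression.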

Escherichia coli [7] = test: Antibacterial activity against Escherichia coli D22 CGSG 5163 harboring Ips mutant after 16 to 20 hrs by broth microdilution method; assay type: functional
Procedure, shortened: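 Broth microdilution in cation-adjusted Mueller-Hinton II broth, following EUCAST and CLSI guidelines. Two-fold series at final concentrations 64 down to 0.25 µg/mL, with medium-only and growth controls. Inoculum from fresh colonies (18-24 h, 35 °C ± 2 °C) adjusted to 0.5 McFarland, final ≈5 × 10^5 CFU/mL. Plates incubated unshaken 16-20 h at 35 °C ± 2 °C. MIC read visually as complete inhibition of growth.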

Acinetobacter baumannii = test: Antibacterial activity against Acinetobacter baumannii ATCC 19606 after 16 to 20 hrs by broth microdilution method; assay type: functional; conditions: ATCC 19606 = CIP 70.34 = JCM 6841; procedure, shortened: as §2
[8] = target: Signal peptidase I (Escherichia coli K-12) (UniProt P00803); test: Inhibition of Escherichia coli type 1 signal peptidase lepB assessed as residual activity at 0.0049 uM preincubated for 10 mins followed by Dabcyl-VGGTATAYGAFSRPGLE-(EDANS)-OH substrate addition measured after 2 hrs by FRET based assay (reference value: 100%); procedure, shortened: as §1
[9] = target: Signal peptidase I (Escherichia coli K-12) (UniProt P00803); test: Inhibition of Escherichia coli type 1 signal peptidase lepB assessed as residual activity at 1.25 uM preincubated for 10 mins followed by Dabcyl-VGGTATAYGAFSRPGLE-(EDANS)-OH substrate addition measured after 2 hrs by FRET based assay (reference value: 100%); procedure, shortened: as §1
[10] = target: Signal peptidase I (Escherichia coli K-12) (UniProt P00803); test: Inhibition of Escherichia coli type 1 signal peptidase lepB assessed as residual activity at 0.625 uM preincubated for 10 mins followed by Dabcyl-VGGTATAYGAFSRPGLE-(EDANS)-OH substrate addition measured after 2 hrs by FRET based assay (reference value: 100%); procedure, shortened: as §1
Pseudomonas aeruginosa [11] = test: Antibacterial activity against Pseudomonas aeruginosa PAO1 after 16 to 20 hrs by broth microdilution method; assay type: functional; procedure, shortened: as §2
[12] = target: Signal peptidase I (Escherichia coli K-12) (UniProt P00803); test: Inhibition of Escherichia coli type 1 signal peptidase lepB assessed as residual activity at 0.0195 uM preincubated for 10 mins followed by Dabcyl-VGGTATAYGAFSRPGLE-(EDANS)-OH substrate addition measured after 2 hrs by FRET based assay (reference value: 100%); procedure, shortened: as §1
Signal peptidase I = Signal peptidase I (Escherichia coli K-12, UniProt P00803); test: Inhibition of Escherichia coli type 1 signal peptidase lepB preincubated for 10 mins followed by Dabcyl-VGGTATAYGAFSRPGLE-(EDANS)-OH substrate addition measured after 2 hrs by FRET based assay; procedure, shortened: as §1
Sequence of Signal peptidase I (P00803 whole entry): as above

[13] = target: Signal peptidase I (Escherichia coli K-12) (UniProt P00803); test: Inhibition of Escherichia coli type 1 signal peptidase lepB assessed as residual activity at 0.0391 uM preincubated for 10 mins followed by Dabcyl-VGGTATAYGAFSRPGLE-(EDANS)-OH substrate addition measured after 2 hrs by FRET based assay (reference value: 100%); procedure, shortened: as §1
Pseudomonas aeruginosa [14] = test: Antibacterial activity against efflux defective Pseudomonas aeruginosa PAO750 after 16 to 20 hrs by broth microdilution method; assay type: functional; procedure, shortened: as §2
[15] = target: Signal peptidase I (Escherichia coli K-12) (UniProt P00803); test: Inhibition of Escherichia coli type 1 signal peptidase lepB assessed as residual activity at 0.1563 uM preincubated for 10 mins followed by Dabcyl-VGGTATAYGAFSRPGLE-(EDANS)-OH substrate addition measured after 2 hrs by FRET based assay (reference value: 100%); procedure, shortened: as §1
[16] = target: Signal peptidase I (Escherichia coli K-12) (UniProt P00803); test: Inhibition of Escherichia coli type 1 signal peptidase lepB assessed as residual activity at 0.3125 uM preincubated for 10 mins followed by Dabcyl-VGGTATAYGAFSRPGLE-(EDANS)-OH substrate addition measured after 2 hrs by FRET based assay (reference value: 100%); procedure, shortened: as §1
[17] = target: Signal peptidase I (Escherichia coli K-12) (UniProt P00803); test: Inhibition of Escherichia coli type 1 signal peptidase lepB assessed as residual activity at 0.0012 uM preincubated for 10 mins followed by Dabcyl-VGGTATAYGAFSRPGLE-(EDANS)-OH substrate addition measured after 2 hrs by FRET based assay (reference value: 100%); procedure, shortened: as §1
[18] = Hemolytic activity in human RBC at 100 uM after 45 mins by spectrophotometric method relative to control; assay type: ADME, cell-based, Erythrocyte; conditions: red blood cells (erythrocytes), read-out: Activity
Procedure, shortened: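 Heparinized human blood; red cells washed three times in Tyrode buffer pH 7.4. Compound at 100 µM final with 1% DMSO and 50% RBC, shaken (250 rpm) 45 min at 37 °C. Cells pelleted (1000 × g, 10 min); supernatant haemoglobin at 540 nm. Percent lysis relative to buffer-only and 2% Triton X-100 controls.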

Klebsiella pneumoniae = test: Antibacterial activity against Klebsiella pneumoniae ATCC 13883 after 16 to 20 hrs by broth microdilution method; assay type: functional; procedure, shortened: as §2
Escherichia coli [19] = test: Antibacterial activity against Escherichia coli ATCC 25922 after 16 to 20 hrs by broth microdilution method; assay type: functional; procedure, shortened: as §2
[20] = target: Signal peptidase I (Escherichia coli K-12) (UniProt P00803); test: Inhibition of Escherichia coli type 1 signal peptidase lepB assessed as residual activity at 0.0098 uM preincubated for 10 mins followed by Dabcyl-VGGTATAYGAFSRPGLE-(EDANS)-OH substrate addition measured after 2 hrs by FRET based assay (reference value: 100%); procedure, shortened: as §1

SMILES	Activity [1] [%]	Activity [2] [%]	Activity [3] [%]	Activity [4] [%]	MIC (Escherichia coli [5]) [mg/L]	MIC (Staphylococcus aureus) [mg/L]	Activity [6] [%]	IC50 (HepG2) [µM]	MIC (Escherichia coli [7]) [mg/L]	MIC (Acinetobacter baumannii) [mg/L]	Activity [8] [%]	Activity [9] [%]	Activity [10] [%]	MIC (Pseudomonas aeruginosa [11]) [mg/L]	Activity [12] [%]	IC50 (Signal peptidase I) [µM]	Activity [13] [%]	MIC (Pseudomonas aeruginosa [14]) [mg/L]	hemolysis at 0.75 h, 100 µM [18] [%]	MIC (Escherichia coli [19])	other results
C[C@@H]1NC(=O)[C@@H](NC(=O)[C@H](C)NC(=O)[C@@H](NC(=O)[C@H](CCCN)NC(=O)c2ccc(=O)n(-c3ccccc3)c2)[C@@H](C)O)Cc2cn(nn2)CCO[C@@H]2C[C@@H]3OB1O[C@@H]3C2	26.8	10.4	42.8	100	> 64	> 64	82.4	> 64	> 64	> 64	97.5	62.1	66.9	> 64	104	1.66	91.6	> 64	0.04	> 64 mg/L	Activity [15]: 105%; Activity [16]: 69.5%; Activity [17]: 84.6%; MIC (Klebsiella pneumoniae): > 64 mg/L; Activity [20]: 101%
C[C@@H]1NC(=O)[C@@H](NC(=O)[C@H](C)NC(=O)[C@@H](NC(=O)[C@H](CCCN)NC(=O)c2ccc(-c3ccccc3)cc2)[C@@H](C)O)Cc2cn(nn2)CCO[C@@H]2C[C@@H]3OB1O[C@@H]3C2	9.7	7.2	9.9	48.6	> 64	> 64	94.6	> 64	> 64	> 64	84.9	10.6	11.8	> 64	83.8	0.072	68.9	> 64	0.2	> 64 mg/L	Activity [15]: 26.4%; Activity [16]: 12%; Activity [17]: 100%; MIC (Klebsiella pneumoniae): > 64 mg/L; Activity [20]: 88.3%
CCCCCCc1ccc(-c2ccc(C(=O)N3CC(CN)C[C@H]3C(=O)N[C@H](C(=O)N[C@@H](C)C(=O)N[C@@H](CC(N)=O)C(=O)N[C@@H](C)B(O)O)[C@@H](C)O)cc2)cc1 (some centres undefined)	–	–	–	–	–	–	–	16	–	–	–	–	–	–	–	0.006	–	–	2.5	16 µM	–
